Here are results for ten compounds from ChEMBL document CHEMBL3739382 (Eur J Med Chem, 2015).

The structures appear in SMILES notation.

The target of series [1] is T1, Tyrosinase (Mus musculus) (UniProt P11344).
T1 sequence (whole entry): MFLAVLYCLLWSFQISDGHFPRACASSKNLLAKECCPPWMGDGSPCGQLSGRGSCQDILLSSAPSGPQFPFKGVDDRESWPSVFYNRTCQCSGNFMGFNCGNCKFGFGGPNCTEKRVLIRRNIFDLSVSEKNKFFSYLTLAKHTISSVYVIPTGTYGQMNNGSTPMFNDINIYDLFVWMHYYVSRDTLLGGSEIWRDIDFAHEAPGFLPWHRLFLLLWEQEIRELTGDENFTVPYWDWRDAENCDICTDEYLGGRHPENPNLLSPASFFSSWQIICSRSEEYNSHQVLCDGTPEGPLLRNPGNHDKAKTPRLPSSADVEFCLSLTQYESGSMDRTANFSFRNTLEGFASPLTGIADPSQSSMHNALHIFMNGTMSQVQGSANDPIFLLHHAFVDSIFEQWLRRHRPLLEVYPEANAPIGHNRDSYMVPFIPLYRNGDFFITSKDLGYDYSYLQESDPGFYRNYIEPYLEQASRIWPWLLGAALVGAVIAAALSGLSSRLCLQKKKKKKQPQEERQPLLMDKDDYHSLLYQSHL
As to the kind of experiment: Inhibition of tyrosinase in mouse B16F10 cells assessed as remaining melanin production at 50 uM relative to control. As to conditions: B16-F10.

For series [2], the target named is T1, Tyrosinase (Mus musculus). As to the kind of experiment: Inhibition of tyrosinase in mouse B16F10 cells assessed as remaining melanin production at 20 uM relative to control. Conditions: B16-F10.
Series [3] deals with T2, Tyrosinase (Agaricus bisporus) (UniProt O42713).
T2 sequence (whole entry): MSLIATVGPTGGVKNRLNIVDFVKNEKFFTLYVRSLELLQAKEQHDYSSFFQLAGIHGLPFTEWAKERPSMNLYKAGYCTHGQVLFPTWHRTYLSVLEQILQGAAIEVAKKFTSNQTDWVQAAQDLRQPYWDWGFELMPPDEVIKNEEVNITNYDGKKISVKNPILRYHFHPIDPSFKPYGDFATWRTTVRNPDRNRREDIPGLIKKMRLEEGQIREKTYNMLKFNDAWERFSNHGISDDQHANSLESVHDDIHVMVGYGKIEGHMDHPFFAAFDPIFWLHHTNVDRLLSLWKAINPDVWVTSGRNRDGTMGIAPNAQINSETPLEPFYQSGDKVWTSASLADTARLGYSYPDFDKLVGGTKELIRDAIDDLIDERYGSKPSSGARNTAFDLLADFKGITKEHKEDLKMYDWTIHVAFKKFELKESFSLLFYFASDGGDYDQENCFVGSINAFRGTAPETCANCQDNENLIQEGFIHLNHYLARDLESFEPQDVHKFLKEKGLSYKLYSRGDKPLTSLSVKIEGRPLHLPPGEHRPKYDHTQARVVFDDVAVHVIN
As to the kind of experiment: Binding affinity to mushroom tyrosinase assessed as fluorescence quenching.

Series [4] deals with T1, Tyrosinase (Mus musculus). The series can be described thus: Inhibition of tyrosinase in mouse B16F10 cells assessed as remaining melanin production at 10 uM relative to control. Conditions: B16-F10.
Series [5] can be described thus: Cytotoxicity against mouse B16F10 cells assessed as cell survival at 50 uM after 48 hrs by MTT assay. It is filed as cell-based, B16-F10. As to conditions: read-out: Survival. A general note: Formazan colour is commonly taken as a measure of viable cells.
Series [6] addresses T3, Tyrosinase (Agaricus bisporus, UniProt O42713).
T3 sequence (O42713 whole entry): T2 sequence (whole entry)
As to the kind of experiment: Inhibition of mushroom tyrosinase using L-tyrosine as substrate.

In series [7] the target is T2, Tyrosinase (Agaricus bisporus). The series can be described thus: Non-competitive inhibition of mushroom tyrosinase using L-tyrosine as substrate by Lineweaver-Burk plots analysis. In a few lines: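 Absorbance at 475 nm read at 30 °C in PBS with 5% DMSO. Global nonlinear Michaelis–Menten fitting over four inhibition models gave Vmax, Km, Kic and Kiu, with the model chosen by minimal χ2.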

For series [8], the target named is T1, Tyrosinase (Mus musculus). As to the kind of experiment: Inhibition of tyrosinase in mouse B16F10 cell lysates using DOPA as substrate relative to control. Further details: concentration or dose not given beside the values. It counts as cell-free. As to conditions: B16-F10, concentration not given here.
In series [9] the target is T3, Tyrosinase. The series can be described thus: Competitive inhibition of mushroom tyrosinase using L-tyrosine as substrate by Lineweaver-Burk plots analysis. An outline of the steps: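 Global nonlinear Michaelis–Menten fitting over four inhibition models gave Vmax, Km, Kic and Kiu, with the model chosen by minimal χ2.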

For orientation: residual activity means the signal under treatment as a percentage of the control signal. Broadly, the IC50 is the midpoint of a concentration-inhibition curve. In general, inhibition refers to the relative decrease from the control value, in per cent. By Ki is commonly meant a measure of affinity in units of concentration, obtained from inhibition or displacement.

For `CCCc1cc(C(N)=S)ccn1` [PROTIONAMIDE], the residual activity in series [1] is 100%; in [2], 103%; in [4], 105%. In addition, in [3], the KSV was 10.2 ×10³ /M. Also, in series [5], the viability at 48 h, 50 µM amounted to 121%. For the same compound, the IC50 in series [6] worked out at 4.5 µM. The compound also had a Kic in series [7] of 2.4 µM. For the same compound, the inhibition in [8] turned out to be 84%.

With `CC(=S)Nc1ccccc1`, the values for the residual activity in series [1], in series [2] and in series [4] were 57%, 75% and 91%, respectively. Moreover, the KSV in [3] turned out to be 8.3 ×10³ /M. In series [9], the affinity corresponds to a Ki of 1.2 µM. Moreover, in series [5], the viability at 48 h, 50 µM turned out to be 116%. In series [6], this compound yielded an IC50 of 4.1 µM. The inhibition in [8] was 42%.

For the compound `CCc1cc(C(N)=S)ccn1` [ETHIONAMIDE], the residual activity was found to be 104% in series [1], 104% in [2] and 107% in series [4]. In [3], the KSV is 9.5 ×10³ /M. Further, the viability at 48 h, 50 µM in series [5] came out at 106%. Besides, the half-maximal inhibitory concentration (IC50) in series [6] is 4 µM. In series [7], this compound yielded a Kic of 1.9 µM. In series [8], this compound showed an inhibition of 88%.

As for `NC(=S)Nc1ccccc1` [PHENYLTHIOUREA], the residual activity came out at 54% in [1], 55% in series [2] and 63% in [4]. Besides, the KSV in series [3] came to 2.4 ×10³ /M. In addition, the viability at 48 h, 50 µM in series [5] worked out at 106%. This compound also registered an inhibition in series [8] of 27%.

For `CC(=O)Nc1ccccc1` [ACETANILIDE], the residual activity in [1] came to 102%; in series [2], 103%; in series [4], 105%. In series [3], the KSV was found to be 1 ×10³ /M. Further, the viability at 48 h, 50 µM in series [5] was found to be 116%. The same compound yielded an IC50 in series [6] above 1000 µM. For the same compound, the inhibition in series [8] came to 99%.

In the case of `NC(=S)c1ccccn1`, the results for the residual activity in series [1], in series [2] and in series [4] were 56%, 80% and 98%, respectively. Besides, in [3], the KSV is 9 ×10³ /M. Moreover, the viability at 48 h, 50 µM in series [5] is 105%. The same compound yielded an IC50 in series [6] of 14.4 µM. Also, the Kic in series [7] was found to be 2.7 µM. The inhibition in series [8] is 78%.

With `NNC(=O)c1ccncc1` [ISONIAZID], the residual activity in series [1] is 102%; in series [2], 100%; in series [4] it was 104%. The KSV in series [3] was found to be 1.7 ×10³ /M. Further, in series [5], the viability at 48 h, 50 µM was 103%. Moreover, in [6], the IC50 was above 1000 µM. The compound further came in with an inhibition in [8] of 97%.

With `NC(=S)c1ccncc1`, the residual activity was determined as 104% in series [1], 103% in series [2] and 106% in series [4]. The KSV in [3] turned out to be 7.5 ×10³ /M. In addition, in series [5], the viability at 48 h, 50 µM stood at 110%. Further, the IC50 in [6] was 43.8 µM. The compound also gave a Kic in series [7] of 22.3 µM. Further, the inhibition in series [8] was determined as 93%.

For `NC(=S)c1cccnc1`, the residual activity in series [1] worked out at 106%; in series [2], 104%; in series [4] it was 109%. Moreover, the KSV in series [3] amounted to 8.5 ×10³ /M. Besides, the viability at 48 h, 50 µM in [5] came to 108%. This compound returned an IC50 in series [6] of 7.5 µM. Besides, the Kic in series [7] was found to be 4.3 µM. The inhibition in [8] worked out at 83%.

Consider `NC(=S)c1ccccc1`, for which the residual activity stood at 63% in series [1], 93% in [2] and 103% in series [4]. Also, the KSV in [3] came to 9.2 ×10³ /M. Also, in series [5], the viability at 48 h, 50 µM amounted to 117%. Moreover, in series [6], the IC50 worked out at 2.8 µM. For the same compound, the Kic in series [7] stood at 0.7 µM. In addition, in [8], the inhibition turned out to be 72%.
